The full list was thinned out, with hits kept by preference.
Diaphorase inh – diaphorase inhibitors and chemical oxidizers, primary screen, counter-screen for diaphorase-coupled primary assays, biochemical, uHTS, resorufin fluorescence; 190,000 tested, 0.69% active; inhibition, % at 20 µM; diaphorase resazurin-to-resorufin fluorescence, NADH, 16 min; bacterial (C. kluyveri) enzyme, not human; AID 1217, 2008;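 active means primary screen inhibition at 20 µM above a set limit, cut at about 50% in these data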
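Detection: fluorescence of resorufin formed from resazurin, Ex 544/Em 590 nm; test system: Clostridium kluyveri diaphorase enzyme; amount: 0.14 U/mL diaphorase, enzyme working solution; times: 16-min room-temperature incubation before reading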
Diaph act CS – compounds boosting diaphorase resazurin reduction – biochemical, uHTS, resorufin fluorescence, counter-screen for diaphorase-coupled primary assays, primary screen | Diaphorase/resazurin coupled assay, 16 min; stronger effect = higher value; 1 = vehicle wells, 0 = NADH-free wells | activation factor at 20 µM | 190,000 tested, 0.005% active | AID 1229, 2008;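 active means diaphorase activity raised at least twofold by the compound at 20 µM; inactive means activation factor below 2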
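Test system: Clostridium kluyveri diaphorase, purified enzyme. Buffer or medium: 50 mM HEPES pH 7.4 buffer plus MgCl2 and Tween 20. Also added: 0.114 mM NADH and 0.1 mM resazurin, final amounts. Dosing: compound 20 µM once, DMSO 1%. Schedule: 16 min enzyme reaction, ambient temperature. Detection: fluorescence of resorufin, 544 nm excitation, 590 nm emission.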
Lmaj promast – Leishmania major promastigote growth inhibition, primary screen. Leishmania major promastigotes, resazurin fluorescence viability. AID 1063, 2008. inhibition, % at 10 µM. 200,000 tested, 9% active;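 further: promastigotes grown with compound for 44 hours at 28 °C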
Redox H2O2 prof – compounds producing H2O2 with reducing agent – biochemical, NIH compound library profiling, artefact control for MLSCN library redox annotation, primary screen; DTT-dependent redox cycling H2O2, phenol red/HRP absorbance; 100% = 100 µM peroxide control, 0% = buffer; activation, % at 10 µM; 200,000 tested, 0.03% active;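 active means activation of at least 50% relative to the plate's high and low controls in the primary single-dose screen; inactive means activation below 50%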;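 further: compound incubated with DTT at 0.8 mM final as the reducing agent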
PfG6PD inh – PfG6PD enzyme inhibitors, primary screen, biochemical, fluorescence intensity, uHTS | glucose-6-phosphate dehydrogenase-6-phosphogluconolactonase (Plasmodium falciparum 3D7) | PfGluPho enzyme, NADPH resazurin-diaphorase fluorescence | inhibition, % at 20 µM | 350,000 tested, 0.78% active;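 active means inhibition reaching at least a set limit at 20 µM in the primary screen, cut at about 59% in these data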
G6PDH CS – L. mesenteroides G6PDH inhibitors, counter-screen for G6PDH-coupled screening assays, biochemical, Leuconostoc mesenteroides enzyme; Purified L. mesenteroides G6PDH, diaphorase/resazurin coupled fluorescence, 45 min; glucose-6-phosphate dehydrogenase [Leuconostoc mesenteroides]; 200,000 tested, 0.12% active; inhibition, % at 5 µM; AID 1020, 2008
A number is an active result; i = inactive; nt = no result given. Unless noted, no stated cut-off is given here; in the data, active means inhibition above about 50%; inactive means the rest.

SMILES	Diaphorase inh	Diaph act CS	Lmaj promast	Redox H2O2 prof	PfG6PD inh	G6PDH CS
O=C(Nc1ccc(OC(F)(F)F)cc1)Oc1ccccc1N1CCCCC1	nt	nt	nt	nt	i	nt
COc1ccc(S(=O)(=O)N2CCOCC2)cc1NC(=O)C1CC(=O)N(c2ccc3c(c2)OCCO3)C1 (stereo not drawn)	nt	nt	nt	nt	i	nt
CC(C)(C)NC(=O)CSc1nc2ccc(Nc3nc(N4CCOCC4)nc(N4CCOCC4)n3)cc2s1	i	i	77	i	i	i
CC1=NN(c2ccccc2)C(=O)/C1=C/C=C/c1ccc(N(C)C)cc1	i	i	68	i	i	i
O=C(OCC(=O)N1CCCCCC1)c1ccc([N+](=O)[O-])cc1Cl	i	i	i	i	i	i
Cc1ccc2cc(CN(Cc3ccccc3)Cc3nnnn3C3CCCC3)c(=O)[nH]c2c1	i	i	69	i	i	i
Nc1c(C(=O)NCc2ccccc2)c2nc3ccccc3nc2n1CCCN1CCOCC1	i	i	i	i	i	i
Cc1nnc(SC(C)C(=O)NC2CCCc3ccccc32)n1-c1ccccc1 (stereo not drawn)	i	i	i	i	i	i
O=C(Nc1ccc(Cc2ccncc2)cc1)c1cccc([N+](=O)[O-])c1	i	i	74	i	i	i
COc1cc(C)ccc1OCCOCCOc1ccc([N+](=O)[O-])cc1	i	i	i	i	i	i
CC(C)C1Nc2ccc(C(=O)O)cc2C2C=CCC21 (stereo not drawn)	i	i	i	i	i	i
CSCCC(NC(=O)c1ccco1)C(=O)N1CCN(C(c2ccccc2)c2ccccc2)CC1 (stereo not drawn)	nt	nt	nt	nt	i	nt
COc1ccc(/C=C/C(=O)c2c(O)ccc3c(C)cc(=O)oc23)cc1	i	i	87.9	i	i	i
CCCSc1nc(C)cc(C)c1S(C)(=O)=O	i	i	i	i	i	i
COc1ccc(C(C(=O)OCCN(C)C)c2ccccc2)cc1 (stereo not drawn)	i	i	i	i	i	i
COc1cc2ccccc2cc1C(=O)Nc1ccc(Cc2ccncc2)cc1	i	i	99	i	i	i
CC(=O)Nc1ccc(S(=O)(=O)N2CCC(C(=O)NCc3ccco3)CC2)cc1	nt	nt	nt	nt	i	nt
N#Cc1c(N)nc2c3c(sc(=N)c2c1N)NC(=O)CC3c1c(F)cccc1Cl (stereo not drawn)	53	i	100	i	i	i
CSCCC(NC(=O)c1ccccc1Br)C(=O)N1CCCC(C(F)(F)F)C1 (stereo not drawn)	nt	nt	nt	nt	i	nt
CCCCc1ccc(NC(=S)NCc2cccc(OC)c2)cc1	i	i	i	i	i	i
COc1ccc(NC(=O)COC(=O)c2ccc(S(=O)(=O)N(C)c3ccccc3OC)cc2)cc1	nt	nt	nt	nt	i	nt
CCOc1cc(Br)c(Br)c(C=Nc2ccc(NC(C)=O)cc2)c1O	i	i	68	i	i	i
COc1ccc(C)cc1S(=O)(=O)N1c2ccccc2CC1C (stereo not drawn)	i	i	100	i	i	i
COc1cccc(C(=O)Nc2cccc(C(=O)NCC(C)C)c2)c1	i	i	63.6	i	i	i
COc1cc2sc(-c3ccc(S(C)(=O)=O)cc3)c(-c3ccc4c(c3)OCO4)c2cc1OC	nt	nt	nt	nt	i	nt
SMILES	Diaphorase inh	Diaph act CS	Lmaj promast	Redox H2O2 prof	PfG6PD inh	G6PDH CS
Cc1ccc(NC(=S)NC2CC3CCC(C2)N3Cc2ccco2)c(C)c1 (stereo not drawn)	i	i	89	i	i	i
O=C(NC1CC2CCCC(C1)N2Cc1ccco1)NC12CC3CC(CC(C3)C1)C2 (stereo not drawn)	i	i	89	i	i	i
CCN(C(=O)c1cc2cc3ccc(C)cc3nc2o1)c1ccc(OC)cc1	60	i	i	i	i	i
O=C(NC1CCCCC1)C(c1ccccc1)N1CCc2ccccc21 (stereo not drawn)	i	i	50.4	i	i	i
CCCCc1nc2ccccc2c(N)c1CCC (tested in a mixture with another compound)	i	i	95	i	i	i
O=C(COc1ccc(Br)cc1CNC1CCCC1)Nc1ccccc1	i	i	53	i	i	i
CCOC(=O)CN1C(=O)S/C(=C/c2ccc(C)o2)C1=O	nt	nt	nt	nt	i	nt
CCn1cc(C(=O)Nc2ccc(C(=O)N3CCCC3)cc2)c(=O)c2ccc(C)nc21	i	i	nt	nt	nt	i
CCOC(=O)C1CCCN(C(=O)c2cnn3c(C(F)F)cc(-c4ccc(C)cc4)nc23)C1 (stereo not drawn)	i	i	98	i	i	i

Screening data (PubChem)
